# Results published in ChEMBL document CHEMBL5252523, “Searching for New Leads for Tuberculosis: Design, Synthesis, and Biological Evaluation of Novel 2-Quinolin-4-yloxyacetamides” (J Med Chem, 2016).
# Test system: not listed separately
# Experiment: Cytotoxicity against human HepG2 cells assessed as cell growth inhibition incubated for 48 hrs by CellTiter-Glo reagent based analysis
# Assay type: toxicity
# Settings: not given
# Outline: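 HepG2 cells kept in Eagle's MEM with 10% heat-inactivated FBS, 1% NEAA and penicillin/streptomycin, seeded at ~3000 cells/well onto pre-dispensed compound. Incubation was 48 h at 37 °C, 5% CO2. Plates were equilibrated to room temperature, CellTiter-Glo was added, and ATP luminescence was read after 10 min as the viability read-out.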
row,SMILES,IC50 at 48 h [µM]
1,COc1ccc2c(OCC(=O)Nc3cc(C)cc(C)c3)cc(C)nc2c1,50.1
2,CSc1ccc2nc(C)cc(OCC(=O)Nc3cc(C)cc(C)c3)c2c1,> 100
3,COc1ccc2nc(C)cc(OCC(=O)Nc3ccncn3)c2c1,> 100
4,CCCc1cc(OCC(=O)Nc2cc(C)cc(C)c2)c2cc(OC)ccc2n1,12.6
5,COc1ccc2nc(C)cc(OCC(=O)Nc3ccc(F)cc3)c2c1,63.1
6,Cc1cc(C)cc(NC(=O)COc2cc(C(F)(F)F)nc3c(C(F)(F)F)cccc23)c1,> 100
7,COc1ccc2nc(C)cc(OCC(=O)Nc3cc(OC)c(OC)c(OC)c3)c2c1,> 100
8,Cc1cc(C)cc(NC(=O)COc2cc(C)nc3ccc(OCc4ccccc4)cc23)c1,> 100
9,CCOc1ccc2nc(C(F)(F)F)cc(OCC(=O)Nc3cc(C)cc(C)c3)c2c1,> 100
10,COc1ccc2nc(C)cc(OCC(=O)Nc3noc(C)c3C)c2c1,> 100
11,COc1ccc2nc(C)cc(OC3CCN(c4ccccc4)C3=O)c2c1 (configuration not stated),100
12,COc1ccc2nc(C)cc(OCC(=O)Nc3cc(OC)c(Cl)cc3OC)c2c1,> 100
13,COc1ccc2nc(C)cc(OCC(=O)Nc3cc(C)nc(C)n3)c2c1,> 100
14,COc1ccc2nc(C)cc(OCC(=O)Nc3ccccn3)c2c1,> 100
15,COc1ccc2nc(C)cc(OC(C)C(=O)Nc3cc(C)cc(C)c3)c2c1 (configuration not stated),39.8
16,Cc1cc(C)cc(NC(=O)COc2cc(C)nc3ccccc23)c1,> 100
17,COc1ccc2nc(C)cc(OCC(=O)Nc3cccnc3)c2c1,> 100
18,COc1ccc2nc(C)cc(OCC(=O)NCc3cc(C)cc(C)c3)c2c1,> 100
19,COc1ccc2nc(C)c3nc(C(=S)Nc4cc(C)cc(C)c4)sc3c2c1,> 100
20,COc1ccc2nc(C)cc(OCC(=O)Nc3ccc(Cl)c(OC)c3)c2c1,> 100
21,COc1ccc2nc(C)cc(OCC(=O)Nc3ccncc3)c2c1,> 100
22,CCOc1ccc2nc(C)cc(OCC(=O)Nc3cc(C)cc(C)c3)c2c1,> 100
23,CCC(Oc1cc(C)nc2ccc(OC)cc12)C(=O)Nc1cc(C)cc(C)c1 (configuration not stated),79.4
24,Cc1cc(C)cc(NC(=O)COc2cc(C)nc3ccc(Cl)cc23)c1,> 100

# Test system: not listed separately
# Experiment: Artificial membrane permeability of the compound incubated for 3 hrs by HPLC analysis
# Assay type: ADME
# Settings: PAMPA, read-out: permeability
row,SMILES,Papp at 3 h [×10⁻⁶ cm/s]
1,COc1ccc2nc(C)cc(OCC(=O)Nc3ccncn3)c2c1,52.5
2,COc1ccc2nc(C)cc(OCC(=O)Nc3ccc(F)cc3)c2c1,23
3,Cc1cc(C)cc(NC(=O)COc2cc(C(F)(F)F)nc3c(C(F)(F)F)cccc23)c1,< 1
4,COc1ccc2nc(C)cc(OCC(=O)Nc3cc(OC)c(OC)c(OC)c3)c2c1,62
5,Cc1cc(C)cc(NC(=O)COc2cc(C)nc3ccc(OCc4ccccc4)cc23)c1,< 1
6,CCOc1ccc2nc(C(F)(F)F)cc(OCC(=O)Nc3cc(C)cc(C)c3)c2c1,< 0.3
7,COc1ccc2nc(C)cc(OCC(=O)Nc3noc(C)c3C)c2c1,62.5
8,COc1ccc2nc(C)cc(OC3CCN(c4ccccc4)C3=O)c2c1 (configuration not stated),55
9,COc1ccc2nc(C)cc(OCC(=O)Nc3cc(C)nc(C)n3)c2c1,1.2
10,COc1ccc2nc(C)cc(OCC(=O)Nc3ccccn3)c2c1,48
11,COc1ccc2nc(C)cc(OC(C)C(=O)Nc3cc(C)cc(C)c3)c2c1 (configuration not stated),32
12,Cc1cc(C)cc(NC(=O)COc2cc(C)nc3ccccc23)c1,37
13,COc1ccc2nc(C)cc(OCC(=O)Nc3cccnc3)c2c1,33
14,COc1ccc2nc(C)cc(OCC(=O)NCc3cc(C)cc(C)c3)c2c1,< 0.3
15,COc1ccc2nc(C)c3nc(C(=S)Nc4cc(C)cc(C)c4)sc3c2c1,< 3
16,COc1ccc2nc(C)cc(OCC(=O)Nc3ccc(Cl)c(OC)c3)c2c1,57
17,COc1ccc2nc(C)cc(OCC(=O)Nc3ccncc3)c2c1,56
18,CCOc1ccc2nc(C)cc(OCC(=O)Nc3cc(C)cc(C)c3)c2c1,< 3
19,CCC(Oc1cc(C)nc2ccc(OC)cc12)C(=O)Nc1cc(C)cc(C)c1 (configuration not stated),39

# Test system: not listed separately
# Experiment: Kinetic aqueous solubility of compound in phosphate buffer at pH 7.4 incubated for 1 hrs by CLND assay
# Assay type: physicochemical
# Settings: read-out: Kinetic_solubility
row,SMILES,solubility kinetic at 1 h [µM]
1,CSc1ccc2nc(C)cc(OCC(=O)Nc3cc(C)cc(C)c3)c2c1,3
2,COc1ccc2nc(C)cc(OCC(=O)Nc3ccncn3)c2c1,27.5
3,CCCc1cc(OCC(=O)Nc2cc(C)cc(C)c2)c2cc(OC)ccc2n1,12
4,COc1ccc2nc(C)cc(OCC(=O)Nc3ccc(F)cc3)c2c1,104
5,Cc1cc(C)cc(NC(=O)COc2cc(C(F)(F)F)nc3c(C(F)(F)F)cccc23)c1,< 1
6,COc1ccc2nc(C)cc(OCC(=O)Nc3cc(OC)c(OC)c(OC)c3)c2c1,34
7,Cc1cc(C)cc(NC(=O)COc2cc(C)nc3ccc(OCc4ccccc4)cc23)c1,< 1
8,CCOc1ccc2nc(C(F)(F)F)cc(OCC(=O)Nc3cc(C)cc(C)c3)c2c1,< 1
9,COc1ccc2nc(C)cc(OCC(=O)Nc3noc(C)c3C)c2c1,196
10,COc1ccc2nc(C)cc(OC3CCN(c4ccccc4)C3=O)c2c1 (configuration not stated),215
11,COc1ccc2nc(C)cc(OCC(=O)Nc3cc(OC)c(Cl)cc3OC)c2c1,3
12,COc1ccc2nc(C)cc(OCC(=O)Nc3cc(C)nc(C)n3)c2c1,5
13,COc1ccc2nc(C)cc(OCC(=O)Nc3ccccn3)c2c1,29
14,COc1ccc2nc(C)cc(OC(C)C(=O)Nc3cc(C)cc(C)c3)c2c1 (configuration not stated),61
15,Cc1cc(C)cc(NC(=O)COc2cc(C)nc3ccccc23)c1,55
16,COc1ccc2nc(C)cc(OCC(=O)Nc3cccnc3)c2c1,32
17,COc1ccc2nc(C)cc(OCC(=O)NCc3cc(C)cc(C)c3)c2c1,92
18,COc1ccc2nc(C)c3nc(C(=S)Nc4cc(C)cc(C)c4)sc3c2c1,35
19,COc1ccc2nc(C)cc(OCC(=O)Nc3ccc(Cl)c(OC)c3)c2c1,13
20,COc1ccc2nc(C)cc(OCC(=O)Nc3ccncc3)c2c1,91.5
21,CCC(Oc1cc(C)nc2ccc(OC)cc12)C(=O)Nc1cc(C)cc(C)c1 (configuration not stated),123
22,Cc1cc(C)cc(NC(=O)COc2cc(C)nc3ccc(Cl)cc23)c1,8

# Test system: Mycobacterium tuberculosis
# Experiment: Antimycobacterial activity against Mycobacterium tuberculosis H37Rv ATCC 25618 assessed as inhibition of microbial growth incubated for 6 days by resazurin based assay
# Assay type: functional
# Settings: H37Rv ATCC 25618, 144 h, time 6 day
# Outline: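 Ten two-fold dilutions made in neat DMSO, tested in Middlebrook 7H9 with the H37Rv inoculum. Controls: isoniazid from 4 μg/ml as positive control; rifampicin 1 μM as no-growth control. Plates sat sealed at 37 °C without shaking for 6 days.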
row,SMILES,MIC [µM]
1,COc1ccc2c(OCC(=O)Nc3cc(C)cc(C)c3)cc(C)nc2c1,> 250
2,CSc1ccc2nc(C)cc(OCC(=O)Nc3cc(C)cc(C)c3)c2c1,> 125
3,COc1ccc2nc(C)cc(OCC(=O)Nc3ccncn3)c2c1,> 250
4,CCCc1cc(OCC(=O)Nc2cc(C)cc(C)c2)c2cc(OC)ccc2n1,> 250
5,COc1ccc2nc(C)cc(OCC(=O)Nc3ccc(F)cc3)c2c1,12
6,Cc1cc(C)cc(NC(=O)COc2cc(C(F)(F)F)nc3c(C(F)(F)F)cccc23)c1,> 250
7,COc1ccc2nc(C)cc(OCC(=O)Nc3cc(OC)c(OC)c(OC)c3)c2c1,62
8,Cc1cc(C)cc(NC(=O)COc2cc(C)nc3ccc(OCc4ccccc4)cc23)c1,> 250
9,CCOc1ccc2nc(C(F)(F)F)cc(OCC(=O)Nc3cc(C)cc(C)c3)c2c1,> 250
10,COc1ccc2nc(C)cc(OCC(=O)Nc3noc(C)c3C)c2c1,187
11,COc1ccc2nc(C)cc(OC3CCN(c4ccccc4)C3=O)c2c1 (configuration not stated),125
12,COc1ccc2nc(C)cc(OCC(=O)Nc3cc(OC)c(Cl)cc3OC)c2c1,> 125
13,COc1ccc2nc(C)cc(OCC(=O)Nc3cc(C)nc(C)n3)c2c1,> 250
14,COc1ccc2nc(C)cc(OCC(=O)Nc3ccccn3)c2c1,15.7
15,COc1ccc2nc(C)cc(OC(C)C(=O)Nc3cc(C)cc(C)c3)c2c1 (configuration not stated),125
16,Cc1cc(C)cc(NC(=O)COc2cc(C)nc3ccccc23)c1,24
17,COc1ccc2nc(C)cc(OCC(=O)Nc3cccnc3)c2c1,62.5
18,COc1ccc2nc(C)cc(OCC(=O)NCc3cc(C)cc(C)c3)c2c1,31
19,COc1ccc2nc(C)c3nc(C(=S)Nc4cc(C)cc(C)c4)sc3c2c1,> 125
20,COc1ccc2nc(C)cc(OCC(=O)Nc3ccc(Cl)c(OC)c3)c2c1,> 125
21,COc1ccc2nc(C)cc(OCC(=O)Nc3ccncc3)c2c1,> 250
22,CCOc1ccc2nc(C)cc(OCC(=O)Nc3cc(C)cc(C)c3)c2c1,> 250
23,CCC(Oc1cc(C)nc2ccc(OC)cc12)C(=O)Nc1cc(C)cc(C)c1 (configuration not stated),> 250
24,Cc1cc(C)cc(NC(=O)COc2cc(C)nc3ccc(Cl)cc23)c1,40

# Test system: not listed separately
# Experiment: Chromatographic hydrophobicity index, log D of the compound in phosphate buffer at pH 7.4 by UV-HPLC analysis
# Assay type: physicochemical
# Settings: not given
row,SMILES,chromatographic logD
1,COc1ccc2c(OCC(=O)Nc3cc(C)cc(C)c3)cc(C)nc2c1,5.59
2,CSc1ccc2nc(C)cc(OCC(=O)Nc3cc(C)cc(C)c3)c2c1,6.42
3,COc1ccc2nc(C)cc(OCC(=O)Nc3ccncn3)c2c1,2.53
4,CCCc1cc(OCC(=O)Nc2cc(C)cc(C)c2)c2cc(OC)ccc2n1,6.44
5,COc1ccc2nc(C)cc(OCC(=O)Nc3ccc(F)cc3)c2c1,4.49
6,Cc1cc(C)cc(NC(=O)COc2cc(C(F)(F)F)nc3c(C(F)(F)F)cccc23)c1,7.73
7,COc1ccc2nc(C)cc(OCC(=O)Nc3cc(OC)c(OC)c(OC)c3)c2c1,3.95
8,Cc1cc(C)cc(NC(=O)COc2cc(C)nc3ccc(OCc4ccccc4)cc23)c1,7.03
9,CCOc1ccc2nc(C(F)(F)F)cc(OCC(=O)Nc3cc(C)cc(C)c3)c2c1,7.55
10,COc1ccc2nc(C)cc(OCC(=O)Nc3noc(C)c3C)c2c1,3.3
11,COc1ccc2nc(C)cc(OC3CCN(c4ccccc4)C3=O)c2c1 (configuration not stated),4.99
12,COc1ccc2nc(C)cc(OCC(=O)Nc3cc(OC)c(Cl)cc3OC)c2c1,5.8
13,COc1ccc2nc(C)cc(OCC(=O)Nc3cc(C)nc(C)n3)c2c1,3.24
14,COc1ccc2nc(C)cc(OCC(=O)Nc3ccccn3)c2c1,3.49
15,COc1ccc2nc(C)cc(OC(C)C(=O)Nc3cc(C)cc(C)c3)c2c1 (configuration not stated),5.76
16,Cc1cc(C)cc(NC(=O)COc2cc(C)nc3ccccc23)c1,5.39
17,COc1ccc2nc(C)cc(OCC(=O)Nc3cccnc3)c2c1,2.46
18,COc1ccc2nc(C)cc(OCC(=O)NCc3cc(C)cc(C)c3)c2c1,5.25
19,COc1ccc2nc(C)cc(OCC(=O)Nc3ccc(Cl)c(OC)c3)c2c1,5.09
20,COc1ccc2nc(C)cc(OCC(=O)Nc3ccncc3)c2c1,2.5
21,CCOc1ccc2nc(C)cc(OCC(=O)Nc3cc(C)cc(C)c3)c2c1,5.98
22,CCC(Oc1cc(C)nc2ccc(OC)cc12)C(=O)Nc1cc(C)cc(C)c1 (configuration not stated),6.28
23,Cc1cc(C)cc(NC(=O)COc2cc(C)nc3ccc(Cl)cc23)c1,6.38
